From ChEMBL document CHEMBL1155291, “Structure-activity relationship of dopaminergic halogenated 1-benzyl-tetrahydroisoquinoline derivatives” (Eur J Med Chem, 2009) come the findings set out here.

A short description of experiment [1]: Displacement of [3H]SCH23390 from dopamine D1-like receptor in Wistar rat striatal membrane after 1 hr by scintillation counting. It is filed as cell membranes, Striatum. Summed up:
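Striatal membranes from female Wistar rats, 100 µg/mL, in Tris-ions buffer pH 7.4 (120 mM NaCl, 2 mM CaCl2, 5 mM KCl, 1 mM MgCl2, 0.1% ascorbic acid). Incubated 1 h at 23 °C with 0.25 nM [3H]-SCH23390 and competitor 10^-10 to 10^-4 M. Non-specific binding with 30 µM SK&F38393. Filtration, then scintillation counting. Ki from KD 0.36 nM. Mean ± SEM of 3–6 experiments.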
(In general: In a radioligand displacement assay an active substance lowers the binding of a labelled ligand.)

The nature of experiment [2]: Displacement of [3H]raclopride from dopamine D2-like receptor in Wistar rat striatal membrane after 1 hr by scintillation counting. It is filed as cell membranes, Striatum. Put shortly:
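Striatal membranes from female Wistar rats, 200 µg/mL, in Tris-ions buffer pH 7.4 (120 mM NaCl, 2 mM CaCl2, 5 mM KCl, 1 mM MgCl2, 0.1% ascorbic acid). Incubated 1 h at 23 °C with 0.5 nM [3H]-raclopride and competitor 10^-10 to 10^-4 M. Non-specific binding with 50 µM apomorphine. Filtration, then scintillation counting. Ki from KD 1.25 nM. Mean ± SEM of 3–6 experiments.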

The species entered for a further experiment is Rattus norvegicus. As to the kind of experiment: Selectivity ratio of Ki of Wistar rat dopamine D1-like receptor to Ki for Wistar rat dopamine D2-like receptor.

SMILES strings stand for the structures.

For orientation: Ki means a dissociation constant, usually derived from enzyme kinetics or from competition with a known ligand. Lower therefore signals tighter binding. Broadly, the pKi is the Ki on a negative log10 scale, so that one unit is a factor of ten. A higher pKi goes with a low Ki. `COc1cc2c(cc1Cl)CCNC2Cc1ccc(Cl)cc1Cl` (stereo not given): in experiment [1], affinity was put at a Ki of 11300 nM and the pKi stood at 5.01. Besides, in experiment [2], the affinity corresponds to a Ki of 3300 nM and the pKi was 5.51. Also, in the experiment listed under Rattus norvegicus, the Ratio Ki is 3.4.
In the same order, the values of `Oc1cc2c(cc1Cl)CCNC2Cc1ccccc1Br` (stereo not given) are 110 nM, 7.06, 46 nM, 7.39 and 2.4.
In the same order, the values of `COc1cc2c(cc1Cl)CCN(C)C2Cc1ccccc1Br` (stereo not given) are 1320 nM, 5.89, 1340 nM, 5.9 and 1.
On to `CN1CCc2cc(Cl)c(O)cc2C1Cc1ccccc1Br` (stereo not given), for which the results for the Ki in experiment [1] and in experiment [2] were 65 nM and 18 nM, respectively. The pKi in experiment [1] is reported as 7.21; in experiment [2], 7.76. Further, the Ratio Ki in the experiment filed under Rattus norvegicus was determined as 3.6.
For `Oc1cc2c(cc1Cl)CCNC2Cc1ccc(Cl)cc1Cl` (stereo not given) the same measures were 183 nM, 107 nM, 6.74, 7 and 1.7.
Consider `CN1CCc2cc(Cl)c(O)cc2C1Cc1ccc(Cl)cc1Cl` (stereo not given), for which the Ki came out at 241 nM in experiment [1] and 269 nM in experiment [2]. Moreover, the pKi in experiment [1] was found to be 6.71; in experiment [2] it was 6.64. For the same compound, in the experiment filed under Rattus norvegicus, the Ratio Ki is 0.9.
In the same order, the values of `COc1cc2c(cc1Cl)CCNC2Cc1ccccc1Br` (stereo not given) are 1530 nM, 245 nM, 5.83, 6.63 and 6.2.
In the same order, the values of `COc1cc2c(cc1Cl)CCN(C)C2Cc1ccc(Cl)cc1Cl` (stereo not given) are 15100 nM, 6130 nM, 4.84, 5.23 and 2.5.
